Measured values reported in PubChem BioAssay AID692 (The Scripps Research Institute Molecular Screening Center, 2007).
The source made the active and inactive calls.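 How the source made its calls: active means EC50 at or below a set limit; inactive means the rest.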

Target: Steroidogenic factor 1 (Homo sapiens) (UniProt Q13285)
Assay: activation of SF-1 LBD reporter – cell-based, CHO-K1, Gal4-SF-1 LBD, luciferase luminescence, dose response (AID 692)
Conditions: CHO-K1 Gal4-SF1 LBD luciferase reporter
Outline: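 Assay system: CHO-K1 Gal4–SF-1 LBD luciferase reporter cells; Doses: 10 points, 1:3 steps, up to 100 µM; Incubation: compound exposure of cells 20 h at 37 °C; Technique: luminescence; Read-out: % activation vs DMSO/mock-transfected cells, EC50 from four-parameter sigmoidal fit; Benchmarks: DMSO-treated transfected cells and mock-transfected background; Replication: triplicate.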

Steroidogenic factor 1 (Homo sapiens), sequence (Q13285 whole entry, looked up, the tested form may be a part): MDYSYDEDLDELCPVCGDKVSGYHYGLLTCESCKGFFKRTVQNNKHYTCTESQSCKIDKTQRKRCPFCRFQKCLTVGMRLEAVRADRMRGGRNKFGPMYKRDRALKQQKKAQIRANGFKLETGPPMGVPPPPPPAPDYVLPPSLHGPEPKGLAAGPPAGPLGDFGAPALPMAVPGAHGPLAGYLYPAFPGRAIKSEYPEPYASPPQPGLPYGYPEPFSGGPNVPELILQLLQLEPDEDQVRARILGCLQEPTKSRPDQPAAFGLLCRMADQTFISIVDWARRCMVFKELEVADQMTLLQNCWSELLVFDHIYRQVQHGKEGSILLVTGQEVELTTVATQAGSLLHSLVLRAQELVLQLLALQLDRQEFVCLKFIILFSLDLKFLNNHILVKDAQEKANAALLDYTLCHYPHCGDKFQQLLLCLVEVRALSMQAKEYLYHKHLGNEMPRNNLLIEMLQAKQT

Compound | EC50
COc1ccc(C(=O)/C=C/Nc2cccc(C)n2)cc1OC | 0.401 µM
C/C(N)=C(/C#N)C(=O)CSc1ccc2c(c1)OCCO2 | 2.89 µM
Cc1ccc(C2/C(=C(\O)c3cnn(-c4ccccc4)c3C)C(=O)C(=O)N2CCN(C)C)o1 (stereo not drawn) | 3.59 µM
O=C1CCCC(O)=C1C=Nc1ccc(O)cc1 | 3.76 µM
CC1(C)CC(=O)C(C=Nc2ccccc2)=C(O)C1 | 6.83 µM
CC1(C)CC(=O)C(C=Nc2ccc3[nH]ncc3c2)=C(O)C1 | > 11 µM (inactive)
COC(=O)c1ccc(/C(O)=C(\C#N)c2nc3ccccc3s2)cc1 | 2.71 µM
COc1cc(C2C3C(=O)N(c4ccccc4)C(=O)C3ON2c2ccccc2)ccc1O (stereo not drawn) | inactive
